The entries come from a sample that favours hits as a whole.
FXN GAA850 act = frataxin GAA850 promoter activation. HEK293 lucGAA850 FXN promoter luciferase reporter, 24 h; percent of 10 µM SAHA response. activation, % at 6 µM. 360,000 tested, 0.56% active. AID 540364;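 active = activation above the average of all compounds screened plus 3 SD, cutoff fixed separately per campaign, cut at about 7.5% in these data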;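 also: 0% = DMSO wells and 100% = 10 µM SAHA wells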
UPR CHOP act = activators of apoptotic arm of unfolded protein response (CHOP); CHO-CHOP luciferase reporter, UPR activation, luminescence; percent of tunicamycin response over DMSO baseline; activation, % at 10 µM; 330,000 tested, 0.34% active; AID 449763;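 active = at 10 µM dose, activation of 40% or more, normalized to positive control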;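 also: 100% = tunicamycin at 10 µg/mL and 0% = DMSO alone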
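measured by = luciferase luminescence | assay system = CHO-CHOP cells, stable luciferase reporter of PERK-eIF2a-CHOP signalling | amount = 500 reporter cells seeded per well | timing = 6 h compound exposure at 37 °C after overnight seeding | controls = positive tunicamycin 10 µg/mL, negative DMSO alone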
CHOP inh = inhibitors of CHOP induction in ER stress response; 220,000 tested, 3.8% active; AID 2732; CHO-K1 CHOP-promoter luciferase, tunicamycin-induced, 15-18 h; inhibition, % at 10 µM;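 active = compounds that reduced the stress-induced luciferase reporter signal by more than about 70% of percent inhibition, limit read from the data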;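 also: 0% = tunicamycin plus vehicle and 100% = wells without tunicamycin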
XBP1 UPR activ = activators of adaptive arm of unfolded protein response (XBP1); CHO-XBP1 luciferase reporter, IRE1-XBP1 UPR activation, luminescence; percent of tunicamycin response, DMSO as zero; activation, % at 20 µM; 330,000 tested, 0.33% active; AID 463104;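 active = versus positive control, 20 µM dose yields 30% or more activation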;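 also: 100% = tunicamycin at 10 µg/mL and 0% = DMSO only wells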
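Assay system: IRE1-XBP1 luciferase reporter CHO line. Input: 1000 cells/well. Buffer or medium: F12 with 10% serum. Doses: 20 µM, 1% DMSO. Times: overnight seeding at 37 °C, 6 h compound treatment at 37 °C. Technique: Steady-Glo luciferase glow luminescence, 10 min after reagent addition.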
CHOP confirm = confirmation of CHOP induction inhibitors. inhibition, % at 10 µM. AID 504437. CHO-CHOP promoter luciferase reporter, tunicamycin-induced, luminescence. 2,100 tested, 45% active. shares compounds with CHOP inh;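 active = mean of three repeat readings of reporter signal inhibition above a set limit, cut at about 70% in these data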;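 also: 0% = tunicamycin plus vehicle and 100% = wells lacking tunicamycin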
An asterisk follows results filed as active; . = no result shown.

SMILES	FXN GAA850 act	UPR CHOP act	CHOP inh	XBP1 UPR activ	CHOP confirm
Cc1ccc(C(C(=O)NC2CCCCC2)N(C(=O)Cc2c[nH]c3ccccc23)c2ccccc2C)o1 (configuration not stated)	0.8	3.2	100.0*	9.9	86.1*
CC(=NCC1CCCO1)C1=C(O)CC(C)(C)CC1=O (configuration not stated)	-0.3	1.7	9.0	-2.4	.
COc1cccc(NC(=O)C2CCCN(S(=O)(=O)c3cccc4nsnc34)C2)c1 (configuration not stated)	-0.3	-0.9	67.9	-2.0	.
O=C(CC(=O)c1ccccc1O)c1ccc(F)cc1	0.8	16.8	101.1*	2.2	62.3
CCc1nc(SCC(=O)Nc2ccccc2)c2c(=O)n(C)c(=O)n(C)c2n1	-1.1	0.1	.	0.2	.
CCOC(=O)C1(CCOC)CCCCC1=O (configuration not stated)	0.4	.	.	.	.
CC(C)c1nc(SCC(=O)N2CCCCC2)c2c(=O)n(C)c(=O)n(C)c2n1	-1.4	.	.	.	.
OC(COCC(F)(F)C(F)(F)C(F)(F)C(F)F)Cn1c2ccccc2c2ccccc21 (configuration not stated)	0.9	4.3	107.7*	2.3	109.6*
COc1ccc(NC(=O)C2(C)CCN2C(=O)c2ccccc2CCc2ccccc2)cc1OC (configuration not stated)	-0.9	.	.	.	.
COc1ccc(-c2ccc3c(c2)S(=O)(=O)c2cccc(C(=O)NCc4cccc(OC(F)(F)F)c4)c2C3=O)cc1OC	-0.2	0.6	.	29.3	.
NS(=O)(=O)c1ccc(NC(=O)COC(=O)c2cn(-c3ccccc3)nc2-c2ccccc2)cc1	1.9	3.8	97.5*	27.4	-1.3
Cc1cccc(C)c1C(O)c1ncc(-c2cccc(C(F)(F)F)c2)[nH]1 (configuration not stated)	-0.1	.	.	.	.
O=C(OCn1ncc(Cl)c(Cl)c1=O)c1ccc(F)cc1	.	-10.9	106.5*	-5.1	122.9*
CN1CC(O)(C(O)C(O)C(O)CO)SC1=S (configuration not stated)	0.8	.	.	.	.
CCOC(=O)c1ccc(N=Cc2nc(-c3ccccc3)oc2OC(C)=O)cc1	-0.1	1.2	105.6*	5.3	-18.8
CCc1nc2ccc(C(=O)NCCNC(C)=O)cn2c1N(C)CCCc1ccccc1	-0.9	.	.	.	.
Cc1nc(SCC(=O)Nc2ccc(C)c(F)c2)c2oc3ccccc3c2n1	-0.2	-1.3	101.9*	2.3	109.7*
CN(Cc1ccccc1)C(=O)c1csc([C@@H]2O[C@H](CO)[C@@H](O)[C@H]2O)n1	-0.7	.	.	.	.
Cc1ccc(OCC(=O)N2N=C(C(F)(F)F)CC2(O)C(C)(C)C)cc1C (configuration not stated)	-6.0	-2.4	103.2*	-1.1	116.0*
CCCCS(=O)CC(COc1ccc(Cl)cc1)OC(=O)c1ccccc1 (configuration not stated)	-0.2	-1.1	104.1*	-2.6	21.5
O=S(=O)(Nc1cc(Sc2cccc3cccnc23)c(O)c2ccccc12)c1ccc(F)cc1	.	.	106.9*	.	107.7*
CCn1c2ccccc2c2cc(NC(=O)CSc3nnc(-c4ccc(OC)cc4)n3N)ccc21	-0.6	-0.8	101.9*	14.0	43.0
CCOc1ccccc1NC(=O)C1CCCN1S(=O)(=O)c1ccc2c(c1)C(C)(C)C(=O)N2C (configuration not stated)	-0.1	.	.	.	.
COc1cc([C@@H]2c3cc4c(cc3[C@@H](O)[C@@H](CO)[C@@H]2CO)OCO4)cc(OC)c1O[Si](C)(C)C(C)(C)C	.	0.2	100.2*	6.8	117.1*
COc1cc(C)ccc1S(=O)(=O)N1CCN(C23CC4CC(CC(C4)C2)C3)CC1	-2.3	-0.6	105.1*	-0.4	12.0
CC1=C(C(=O)Nc2ccc(C)cc2C)C(c2cccc([N+](=O)[O-])c2)n2nc(C(=O)OC(C)C)nc2N1 (configuration not stated)	-0.5	-0.5	26.9	-1.1	.
CC(C)(C)C(=O)c1no[n+]([O-])c1/C(=N/O)C(C)(C)C	4.3	0.1	107.7*	2.0	78.1*
Cc1onc(-c2ccccc2)c1C(=O)OCC(=O)Nc1ccccc1Cl	-0.8	.	.	.	.
CCC(=O)N1CCC1(C)C(=O)NCc1ccccc1SC (configuration not stated)	1.2	.	.	.	.
